Results from ChEMBL document CHEMBL1134619, “Arylcyclopropanecarboxyl guanidines as novel, potent, and selective inhibitors of the sodium hydrogen exchanger isoform-1” (J Med Chem, 2001).

Columns and labels:
[1] = target: Sodium/hydrogen exchanger 1 (Homo sapiens, UniProt P19634); assay: Screened in AP1 cells expressing human NHE-1 for sodium hydrogen exchange activity; format: functional, cell-based
In short: (§1)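 AP1 cell monolayers expressing the given human NHE isoform, loaded with BCECF-AM (5 µM final, 30 min, room temperature) in NaCl-HEPES pH 7.3. Acid load by NH4Cl-HEPES for 9 min, then washes in Na+-free choline buffer. Drug preincubation 7.5 min, then NaCl added (135 mM final). Fluorescence 485/444 nm excitation ratio (538 nm emission) read after 5 min, minus no-NaCl activity. IC50 from 8-point dose-response curve, mean ± SEM of several experiments.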

[2] = Volume distribution at steady state in rats was determined; format: ADME, organism-based; conditions: rat, in vivo; read-out: VSS
In short: (§2)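 Rats (n = 3) given a single 10 µmol/kg dose either intra-arterially or orally. Plasma samples analysed by LC/MS/MS. PK parameters are means ± SEM of the three animals.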

[3] = Half life period in rats was determined; format: ADME, organism-based; conditions: rat, in vivo; in short: as §2
[4] = Plasma clearance in rats was determined; format: ADME, organism-based; conditions: rat; in short: as §2
[5] = Oral bioavailability in rat; format: ADME, organism-based; conditions: in vivo; in short: as §2
[6] = target: T1, Sodium/hydrogen exchanger 3 (Homo sapiens, UniProt P48764); assay: Compound is screened in AP1 cells expressing human NHE-3 for sodium hydrogen exchange activity; format: functional, cell-based; in short: as §1
T1 sequence (P48764 whole entry): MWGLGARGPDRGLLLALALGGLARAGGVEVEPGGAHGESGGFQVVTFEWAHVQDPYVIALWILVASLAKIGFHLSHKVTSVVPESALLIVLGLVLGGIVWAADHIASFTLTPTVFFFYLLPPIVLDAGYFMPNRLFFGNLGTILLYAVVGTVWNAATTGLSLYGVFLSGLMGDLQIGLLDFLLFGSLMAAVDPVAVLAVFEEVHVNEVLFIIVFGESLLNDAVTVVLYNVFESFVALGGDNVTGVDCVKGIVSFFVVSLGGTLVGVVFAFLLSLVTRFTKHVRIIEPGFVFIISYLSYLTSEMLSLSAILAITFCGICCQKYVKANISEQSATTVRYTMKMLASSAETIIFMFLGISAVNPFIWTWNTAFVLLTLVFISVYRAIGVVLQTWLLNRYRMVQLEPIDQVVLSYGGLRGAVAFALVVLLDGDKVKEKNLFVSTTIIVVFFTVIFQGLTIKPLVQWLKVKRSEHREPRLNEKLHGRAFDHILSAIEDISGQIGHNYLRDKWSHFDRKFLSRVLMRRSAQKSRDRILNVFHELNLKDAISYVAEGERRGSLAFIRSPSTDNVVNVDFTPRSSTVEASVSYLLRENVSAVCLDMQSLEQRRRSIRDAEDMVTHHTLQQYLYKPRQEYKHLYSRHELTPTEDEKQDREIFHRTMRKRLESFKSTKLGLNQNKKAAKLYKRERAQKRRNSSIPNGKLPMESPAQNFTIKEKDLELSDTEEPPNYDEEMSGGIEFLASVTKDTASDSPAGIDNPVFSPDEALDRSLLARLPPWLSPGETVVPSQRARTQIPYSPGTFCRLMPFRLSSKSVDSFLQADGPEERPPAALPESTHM

[7] = target: T2, Sodium/hydrogen exchanger 5 (Homo sapiens, UniProt Q14940); assay: Compound is screened in AP1 cells expressing human NHE-5 for sodium hydrogen exchange activity; format: functional, cell-based; in short: as §1
T2 sequence (Q14940 whole entry): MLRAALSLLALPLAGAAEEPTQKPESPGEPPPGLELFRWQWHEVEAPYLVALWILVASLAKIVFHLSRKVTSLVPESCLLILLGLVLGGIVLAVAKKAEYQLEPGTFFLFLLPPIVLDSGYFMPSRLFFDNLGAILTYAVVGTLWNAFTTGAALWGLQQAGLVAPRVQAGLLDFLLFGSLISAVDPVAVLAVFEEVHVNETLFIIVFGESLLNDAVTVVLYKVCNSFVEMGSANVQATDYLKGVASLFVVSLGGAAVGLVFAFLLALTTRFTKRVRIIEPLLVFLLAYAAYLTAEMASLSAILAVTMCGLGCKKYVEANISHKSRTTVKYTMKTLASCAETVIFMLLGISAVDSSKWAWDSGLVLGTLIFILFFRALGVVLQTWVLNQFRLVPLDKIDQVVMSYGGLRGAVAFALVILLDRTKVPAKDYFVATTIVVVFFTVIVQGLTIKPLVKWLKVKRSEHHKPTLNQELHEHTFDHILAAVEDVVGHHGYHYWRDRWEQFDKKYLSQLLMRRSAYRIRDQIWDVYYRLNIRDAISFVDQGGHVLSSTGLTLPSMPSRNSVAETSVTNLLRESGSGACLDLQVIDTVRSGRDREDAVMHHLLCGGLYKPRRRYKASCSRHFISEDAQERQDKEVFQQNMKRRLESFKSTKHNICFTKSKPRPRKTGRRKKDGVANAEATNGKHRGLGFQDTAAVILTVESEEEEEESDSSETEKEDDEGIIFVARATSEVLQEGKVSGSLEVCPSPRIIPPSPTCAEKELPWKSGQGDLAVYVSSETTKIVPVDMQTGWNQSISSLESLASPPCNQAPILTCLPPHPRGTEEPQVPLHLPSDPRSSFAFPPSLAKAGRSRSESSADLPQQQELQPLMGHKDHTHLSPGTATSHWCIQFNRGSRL

[8] = target: T3, Sodium/hydrogen exchanger 2 (Homo sapiens, UniProt Q9UBY0); assay: Compound is screened in AP1 cells expressing human NHE-2 for sodium hydrogen exchange activity; format: functional, cell-based; in short: as §1
T3 sequence (Q9UBY0 whole entry): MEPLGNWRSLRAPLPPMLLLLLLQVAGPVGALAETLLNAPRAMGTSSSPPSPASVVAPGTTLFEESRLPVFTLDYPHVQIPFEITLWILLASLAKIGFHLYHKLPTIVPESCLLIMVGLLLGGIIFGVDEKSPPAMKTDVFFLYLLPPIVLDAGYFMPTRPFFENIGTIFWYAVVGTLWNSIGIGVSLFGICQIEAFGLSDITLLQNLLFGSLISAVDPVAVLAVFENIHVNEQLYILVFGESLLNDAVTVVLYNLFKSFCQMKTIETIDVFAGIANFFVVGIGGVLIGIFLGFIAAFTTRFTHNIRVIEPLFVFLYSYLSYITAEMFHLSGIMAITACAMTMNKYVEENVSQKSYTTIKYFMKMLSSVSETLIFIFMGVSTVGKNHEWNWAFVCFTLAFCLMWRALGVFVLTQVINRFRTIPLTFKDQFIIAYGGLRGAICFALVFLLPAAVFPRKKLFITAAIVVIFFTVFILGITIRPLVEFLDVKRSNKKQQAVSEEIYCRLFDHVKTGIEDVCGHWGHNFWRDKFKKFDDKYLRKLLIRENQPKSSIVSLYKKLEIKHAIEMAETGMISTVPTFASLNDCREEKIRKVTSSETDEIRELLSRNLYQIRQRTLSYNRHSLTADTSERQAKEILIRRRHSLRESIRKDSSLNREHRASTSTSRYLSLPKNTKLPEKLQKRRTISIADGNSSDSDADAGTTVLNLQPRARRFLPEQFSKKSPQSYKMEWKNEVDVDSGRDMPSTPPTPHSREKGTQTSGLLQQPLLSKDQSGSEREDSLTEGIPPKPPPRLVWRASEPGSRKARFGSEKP

Sodium/hydrogen exchanger 1, sequence (P19634 whole entry, canonical isoform): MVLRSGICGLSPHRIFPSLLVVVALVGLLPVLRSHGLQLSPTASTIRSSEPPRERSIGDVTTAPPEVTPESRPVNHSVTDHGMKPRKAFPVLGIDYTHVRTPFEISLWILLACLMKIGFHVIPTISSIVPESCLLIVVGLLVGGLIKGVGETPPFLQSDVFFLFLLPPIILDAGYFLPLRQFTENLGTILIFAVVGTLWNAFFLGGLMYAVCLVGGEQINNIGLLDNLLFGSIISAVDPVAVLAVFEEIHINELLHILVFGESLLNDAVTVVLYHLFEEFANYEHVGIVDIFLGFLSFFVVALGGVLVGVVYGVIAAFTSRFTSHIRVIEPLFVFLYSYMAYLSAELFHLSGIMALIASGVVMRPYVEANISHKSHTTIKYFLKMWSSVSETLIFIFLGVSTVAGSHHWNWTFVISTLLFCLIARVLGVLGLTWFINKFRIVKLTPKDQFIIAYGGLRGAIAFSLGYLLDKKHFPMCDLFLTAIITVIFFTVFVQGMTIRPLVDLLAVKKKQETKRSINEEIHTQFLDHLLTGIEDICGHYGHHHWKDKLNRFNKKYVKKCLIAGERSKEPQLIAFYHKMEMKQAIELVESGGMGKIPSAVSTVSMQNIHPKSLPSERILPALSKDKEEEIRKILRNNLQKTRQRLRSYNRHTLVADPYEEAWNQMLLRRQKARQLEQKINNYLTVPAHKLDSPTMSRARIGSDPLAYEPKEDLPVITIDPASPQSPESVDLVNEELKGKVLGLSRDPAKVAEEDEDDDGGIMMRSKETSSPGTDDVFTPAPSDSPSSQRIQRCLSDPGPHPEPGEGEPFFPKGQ

Cc1cc([C@@H]2[C@@H](C(=O)N=C(N)N)C2(C)C)ccc1F
IC50 [1]: 32 nM

N=C(N)NC(=O)[C@H]1C[C@@H]1c1cccc([N+](=O)[O-])c1
IC50 [1]: 1600 nM

N=C(N)NC(=O)[C@H]1C[C@@H]1c1cc(Cl)ccc1Cl
Vd [2]: 21 L/kg
half-life [3]: 204 min
IC50 [1]: 40 nM
clearance [4]: 143 mL/min/kg
bioavailability [5]: 13%

CC(C)c1cc([C@@H]2[C@@H](C(=O)N=C(N)N)C2(C)C)ccc1F
IC50 [1]: 17 nM

N=C(N)NC(=O)[C@H]1C[C@@H]1c1ccccc1Cl
IC50 [1]: 980 nM

CC(C)c1ccc([C@H]2C[C@@H]2C(=O)NC(=N)N)cc1
IC50 [1]: > 30000 nM

N=C(N)NC(=O)[C@H]1C[C@@H]1c1ccc(F)c(Br)c1
IC50 [1]: 90 nM

CCc1cc([C@@H]2[C@@H](C(=O)NC(=N)N)C2(C)C)ccc1F
IC50 [1]: 5 nM

N=C(N)NC(=O)[C@H]1C[C@@H]1c1ccccc1
IC50 [1]: 3500 nM

N=C(N)NC(=O)[C@H]1C[C@@H]1c1ccc(F)cc1
IC50 [1]: 1600 nM

CC1(C)[C@H](C(=O)N=C(N)N)[C@H]1c1cc(Cl)ccc1Cl
Vd [2]: 23 L/kg
half-life [3]: 480 min
IC50 [1]: 5 nM
clearance [4]: 44 mL/min/kg
bioavailability [5]: 47%

N=C(N)NC(=O)[C@H]1C[C@@H]1c1ccc(Cl)cc1
IC50 [1]: 2900 nM

CC1(C)[C@H](C(=O)N=C(N)N)[C@H]1c1ccccc1
IC50 [1]: 69 nM

COc1cccc([C@H]2C[C@@H]2C(=O)NC(=N)N)c1
IC50 [1]: 540 nM

N=C(N)NC(=O)[C@H]1C[C@@H]1c1cccc2c1CCO2
Vd [2]: 6 L/kg
half-life [3]: 78 min
IC50 [1]: 120 nM
clearance [4]: 120 mL/min/kg
bioavailability [5]: 49%

CC1(C)[C@H](C(=O)NC(=N)N)[C@H]1c1cccc(Cl)c1
IC50 [1]: 14 nM

COc1cccc([C@@H]2[C@@H](C(=O)NC(=N)N)C2(C)C)c1
IC50 [1]: 12 nM

N=C(N)NC(=O)[C@H]1C[C@@H]1c1cccc(Cl)c1
IC50 [1]: 280 nM

N=C(N)NC(=O)[C@H]1C[C@@H]1c1ccc([N+](=O)[O-])cc1
IC50 [1]: > 30000 nM

CC1(C)[C@H](C(=O)N=C(N)N)[C@H]1c1ccc(F)c(Br)c1
IC50 [1]: 3 nM

CC1(C)[C@H](C(=O)NC(=N)N)[C@H]1c1cc(Cl)cc(Cl)c1
IC50 [1]: 6 nM

CC1(C)[C@H](C(=O)N=C(N)N)[C@H]1c1cccc2c1CCO2
Vd [2]: 8.6 L/kg
half-life [3]: 180 min
IC50 [1]: 9 nM
IC50 [6]: > 30 µM
clearance [4]: 74 mL/min/kg
IC50 [7]: 3.36 µM
bioavailability [5]: 63%
IC50 [8]: 1.8 µM

CC(C)c1ccc(C(=O)NC(=N)N)cc1S(C)(=O)=O [CARIPORIDE]
IC50 [1]: 3400 nM
IC50 [6]: > 30 µM
IC50 [7]: > 30 µM
IC50 [8]: 62 µM

Cc1cc(-n2cccc2)c(S(C)(=O)=O)cc1C(=O)NC(=N)N [ENIPORIDE]
IC50 [1]: 380 nM
IC50 [6]: > 30 µM
IC50 [7]: > 30 µM
IC50 [8]: 17 µM
